Experimental data from PMC4729448 (Molecular cancer therapeutics, 2013).
pIC50: −log10 of the molar value.

Assays:
OE33 cells [1] = test: Phase-contrast cellular morphology of OE33 cells; assay type: cell-based; conditions: 48 h
[2] = system: microtubule network in OE33 cells; test: Anti-α-Tubulin immunofluorescence of microtubule network in OE33 cells; assay type: cell-based; conditions: 48 h
OE33 cells [3] = test: Crystal violet cell proliferation assay; assay type: cell-based; conditions: for pIC50: Homo sapiens, OE33, 48 h, read-out: IC50, OE33 cell proliferation/viability
[4] = system: microtubule distribution in OE33-tumor xenografts; test: Anti-α-Tubulin immunofluorescence of OE33 tumor xenograft sections; assay type: in vivo, athymic nude mice (BALB/c-nu/nu); conditions: treated OE33-tumor xenograft sections vs untreated
[5] = Dissolution in sterile water; assay type: physicochemical
[6] = Pharmacokinetic analysis in cannulated rat model; assay type: in vivo, Sprague Dawley rats; conditions: for observable effects in the animals following dosing: rat pharmacokinetic studies
Procedure, shortened: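 Fasted male Sprague Dawley rats fitted with carotid artery and jugular and/or femoral vein catheters. Dosed iv or orally with 0.2 micron-filtered solutions; automated sampling allowed both routes in the same animal. Plasma separated by centrifugation and stored at -80 °C. Prodrug, 2-ME2 and metabolites quantified by LC-MS/MS against deuterated internal standards. Parameters from non-parametric analysis; animals observed after dosing.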

OE33 xenograft tumors = test: OE33 tumor xenograft in athymic nude mice; assay type: in vivo, athymic nude mice (BALB/c-nu/nu); conditions: 12 days; for effect on growth of established OE33 xenograft tumors: 75 mg/kg/day orogastric
[7] = oral administration, published literature ref 1, 10-12; cited from earlier work
[8] = Sprague-Dawley, rat, plasma, iv, 5.21 mg/kg

| SMILES | alteration of cellular morphology (OE33 cells [1]; 2.5 μM) | alteration of cellular morphology (OE33 cells [1]; 5 μM) | microtubule disruption ([2]; 2.5 μM) | microtubule disruption ([2]; 5 μM) | pIC50 (OE33 cells [3]) | IC50 fold higher than 2-ME2 (OE33 cells [3]; OE33 viability, 48 h) [fold] | microtubule distribution and cellular morphology in tumor xenografts [4] | solubility in sterile water [5] | observable effects in the animals following dosing [6] | effect on growth of established OE33 xenograft tumors (OE33 xenograft tumors) | reduction in tumor volume relative to the control group (OE33 xenograft tumors; oral 75 mg/kg/d) [%] | alteration of cellular morphology compared to 2-ME2-PD1 (OE33 cells [1]; 2.5 μM or 5 μM) | serum bioavailability [7] | AUC(0-t) [6, 8] [ng·h/mL] | Cmax [6, 8] [ng/mL] | half-life [6, 8] [min] |
| --- | --- | --- | --- | --- | --- | --- | --- | --- | --- | --- | --- | --- | --- | --- | --- | --- |
| COc1cc2c(cc1OCOP(=O)([O-])[O-])CC[C@@H]1[C@@H]2CC[C@]2(C)[C@@H](OC(C)=O)CC[C@@H]12.[Na+].[Na+] [2-ME2-PD1, disodium (((8R,9S,13S,14S,17S)-17-acetoxy-2-methoxy-13-methyl-7,8,9,11,12,13,14,15,16,17-decahydro-6H-cyclopenta[a]phenanthren-3-yl)oxy)methyl phosphate] | mild to no alterations | atrophy | not very prominent | significantly disrupted | ~4.77 | ~3 | striking alteration in microtubule distribution | readily dissolves in sterile water | no observable effects | inhibited the growth | 60 ± 5 | – | – | – | – | – |
| COc1cc2c(cc1O)CC[C@@H]1[C@@H]2CC[C@]2(C)[C@@H](O)CC[C@@H]12 [2-ME2, 2-Methoxyestradiol] | – | – | – | totally disrupted | ~5.22 | – | – | – | no observable effects | inconsistent | – | much more drastic | 1 - 2% | 321 | 1220 | 59 |
